The text below walks through data of publication PMC9605878 (Cell Chemical Biology, 2022).

In brackets after ≈: the same amount, converted by molar mass. Where two headings read alike, the source gives them in different places.

Usually MIC stands for the lowest concentration that inhibits growth of the organism. Lower therefore signals inhibition by little substance. As usually defined, the IC50 is the concentration that gives 50% inhibition. For orientation: Kd means the free concentration of one partner at which half of the binding sites on the other are occupied at equilibrium, for simple one-to-one binding.

The subject of one data set is S. aureus strain RN6390B. Kind of data set: S. aureus MIC, broth microdilution. Format: cell-based, Staphylococcus aureus. Put shortly: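 Broth microdilution MIC in Müller–Hinton broth at 37°C; S. aureus also tested in MHB containing 10% FBS.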
Data set [1] deals with S. aureus membranes. Kind of data set: Membrane dipole potential. The format is binding, Staphylococcus aureus. Particulars: for change in membrane dipole potential: fixed concentration 40 μM, fluorescence ratio R(460/520). Put shortly:
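Isolated S. aureus membranes labelled with the dipole-potential probe di-8-ANEPPS. Dipole potential change followed as fluorescence ratio R(460/520), at a fixed 40 μM per compound. Kd obtained from binding curves versus compound concentration by the dual-wavelength ratiometric method, with methanol included. Mean of three independent experiments ±SD.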

Data set [2] has as its system defibrinated rabbit red blood cells. Kind of data set: Haemolytic activity. Format: cell-based. Summed up:
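Defibrinated rabbit blood incubated in PBS for 60 min with test compound or Triton X-100 (positive control). Samples pelleted and supernatant A543 measured. Percent haemolysis calculated relative to the Triton X-100 control.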

The subject of another data set is Staphylococcal cells. In words: Dissipation of transmembrane potential. Format: cell-based, Staphylococcus aureus. Particulars: 10 μM test compound. Summed up: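 Staphylococcal cells suspended in 50 mM potassium phosphate buffer, pH 7, with 5 μM DiSC3(5). Fluorescence (ex 650, em 680 nm) monitored over 200 s. Test compound (10 μM) added once signal stabilised. Valinomycin (5 μM) then added for complete depolarisation. Novobiocin and chloramphenicol (10 μg/ml) served as negative controls. Three independent repeats, representative traces.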

Another data set concerns PqsR. Particulars: read-out: PqsR IC50; ref Ilangovan et al., 2013; cited from earlier work.
For data set [3], the system named is S. aureus strain USA300 JE2. Kind of data set: Membrane permeabilization. Format: cell-based, Staphylococcus aureus. Particulars: 10 μM, relative to nisin 0.6 μM. Put shortly:
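USA300 JE2 grown overnight in CYGP, washed in 100 mM phosphate buffer pH 7, resuspended to OD600 0.1 and exposed to test compound for 1 h at 37°C. Nisin (0.6 μM) used as positive control. Cell-free supernatant ATP measured by luminescence kit. For PI uptake, cells held in phosphate buffer pH 7 with PI (10 μg/ml), 10 min dark at RT, washed, then read (ex 575/em 630 nm). Mean of three experiments ±SD.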

Data set [4] concerns the target S. aureus membranes. The note with it: read-out: Kd (membrane-active agent); ref Murray et al., 2014; cited from earlier work.
The nature of another data set: Chrome azurol S. The format is physicochemical. The note with it: 50 μM, PBS pH 7.4. Summed up: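 PBS (pH 7.4) with test compound (50 μM), or without it as reference, mixed with an equal volume of CAS assay solution. A630 read after 15 min at room temperature. Siderophore units = […].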
In data set [5] the test system is S. aureus SH1000 in mixed biofilm with P. aeruginosa PAO1. In words: Mixed-species biofilm, S. aureus component. Particulars: tobramycin alone (100 μg/mL, 4 h). The format is cell-based, Staphylococcus aureus. Summed up:
(§1)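 GFP-tagged S. aureus SH1000 and mCherry-tagged P. aeruginosa PAO1 grown 16 h in RPMI-1640, diluted 1:100, regrown to OD600 ~0.5, then diluted to OD600 0.1 and 0.01 respectively. S. aureus seeded on glass coverslips for 1 h static, then P. aeruginosa added (10:1). Test compound (100 μM) or DMSO added; 48 h at 37°C. Where required, tobramycin (100 μg/mL) added for a further 4 h. Confocal imaging, biomass quantified per species; 3 experiments ±SD.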

For data set [6], the system named is P. aeruginosa PAO1 in mixed biofilm with S. aureus SH1000. Kind of data set: Mixed-species biofilm, P. aeruginosa component. Format: cell-based, Pseudomonas aeruginosa. Particulars: tobramycin alone (100 μg/mL, 4 h). Summed up: as §1
Setting [7] is: S. aureus RN6390B, broth microdilution.

With `CCCCCCCc1nc2ccccc2c(=O)[nH]1` [Compound 1], the minimal inhibitory concentration (MIC) against S. aureus strain RN6390B (setting [7]) was over 100 µM.
`CCCCCCCCCc1nc2ccccc2c(=O)[nH]1` [Compound 2]: the MIC against S. aureus strain RN6390B (setting [7]) is over 100 µM. Besides, in the data set with S. aureus membranes [1], the “change in membrane dipole potential” value is recorded as “little impact”.
Turning to `CCCCCCCCCc1nc2cc(Cl)ccc2c(=O)[nH]1` [Compound 4, 7-Chloro-2-n-nonylquinazolin-4(3H)-one], in the data set with S. aureus strain RN6390B (Staphylococcus aureus, RN6390B), the MIC was over 100 µM.
Regarding `CCCCCCCC1Nc2ccccc2S(=O)(=O)N1` (stereo not shown) [Compound 5, 3-n-Heptyl-3,4-dihydro-2H-benzo[e][1,2,4]thiadiazine 1,1-dioxide], the “S. aureus growth-inhibitory activity” value in the data set on S. aureus strain RN6390B is “inactive”. In addition, the minimal inhibitory concentration (MIC) against S. aureus strain RN6390B (Staphylococcus aureus, RN6390B) is over 100 µM.
The like results for `CCCCCCCCCC1Nc2ccccc2S(=O)(=O)N1` (stereo not shown) [Compound 6, 3-n-Nonyl-3,4-dihydro-2H-benzo[e][1,2,4]thiadiazine 1,1-dioxide] were, in that order, “inactive” and over 100 µM.
Compound `CCCCCc1nc2ccccc2c(=O)n1N` [Compound 7] showed a minimum inhibitory concentration (MIC) with S. aureus strain RN6390B (setting [7]) of over 100 µM.
In turn, `CCCCCCCc1nc2ccccc2c(=O)n1N` [Compound 8] yielded an MIC in the data set with S. aureus strain RN6390B (setting [7]) of over 100 µM.
As to `Cc1nc2ccccc2c(=O)n1N` [Compound 17, 3-Amino-2-methylquinazolin-4(3H)-one], the MIC in the data set on S. aureus strain RN6390B (Staphylococcus aureus, RN6390B) is over 100 µM.
For `CCCCCCCCCc1nc2cc(F)ccc2c(=O)n1N` [Compound 18], the MIC against S. aureus strain RN6390B (setting [7]) is over 100 µM.
`CCCCCCCCCc1nc2cc(Cl)ccc2c(=O)n1N` [Compound 19] yielded an MIC against S. aureus strain RN6390B (setting [7]) of over 100 µM. In data set [2], the “hemolytic activity” value is “not hemolytic”. The “change in membrane dipole potential” value with S. aureus membranes [1] is listed as “increased”. For the same compound, the “DiSC3(5) fluorescence / transmembrane potential” value with Staphylococcal cells is on record as “does not increase fluorescence”. Also, in the data set on PqsR, the IC50 was 5 µM.
Compound `CCCCCCCCCc1nc2cc(F)c(F)cc2c(=O)n1N` [Compound 22] returned an MIC against S. aureus strain RN6390B (setting [7]) of over 100 µM.
With `CCCCCCCCCc1nc2cc(Cl)ccc2c(=O)n1CCCCN` [Compound 35, 3-(4-Aminobutyl)-7-chloro-2-n-nonylquinazolin-4(3H)-one], in the data set on S. aureus strain RN6390B (Staphylococcus aureus, RN6390B), the minimum inhibitory concentration (MIC) turned out to be 12.5 µM (≈ 4.72 µg/mL). Moreover, the “change in membrane dipole potential” value in the data set on S. aureus membranes [1] was “greatest changes in dipole potential”. For the same compound, the dissociation constant (Kd) on S. aureus membranes [1] (read-out: Kd (membrane binding), binding curves, di-8-ANEPPS) worked out at 5.2 ± 0.3 µM. Besides, the “DiSC3(5) fluorescence / transmembrane potential” value in the data set with Staphylococcal cells is “increase in fluorescence”. The “cellular ATP loss and PI uptake” value in data set [3] was “significant cellular ATP loss alongside the reciprocal uptake of PI”.
The compound `CCCCCCCCCc1nc2cc(F)ccc2c(=O)n1OC` [Compound 39] had an MIC with S. aureus strain RN6390B (setting [7]) of over 100 µM.
On to `CCCCCCCCCc1nc2cc(Cl)ccc2c(=O)n1CCO` [Compound 45, 7-Chloro-3-(2-hydroxyethyl)-2-n-nonylquinazolin-4(3H)-one], for which the MIC against S. aureus strain RN6390B (setting [7]) is over 100 µM; against S. aureus strain RN6390B (Staphylococcus aureus, RN6390B), over 100 µM.
`CCCCCCCCCc1[nH]c2ccccc2c(=O)c1O` [Compound C9-PQS, reference compound]: the “change in membrane dipole potential” value in the data set with S. aureus membranes [1] is recorded as “little impact”.
For the compound `CCCCCCCCCCCCCC(=O)C1=C(O)COC1=O` [Compound C14-TOA, 3-tetradecanoyltetronic acid], the dissociation constant (Kd) on S. aureus membranes [4] is 4 µM.
In the case of `CCCCCCCc1[nH]c2ccccc2c(=O)c1O` [PQS, 2-Heptyl-3-hydroxy-4(1H)-quinolone], in the data set “Chrome azurol S”, the iron-chelating properties entry is “sequestered iron”.
For `NC[C@H]1O[C@H](O[C@H]2[C@H](O)[C@@H](O[C@H]3O[C@H](CO)[C@@H](O)[C@H](N)[C@H]3O)[C@H](N)C[C@@H]2N)[C@H](N)C[C@@H]1O` [tobramycin], in data set [5], the S. aureus biomass entry is “clearly protected”. Moreover, the “reduction of P. aeruginosa biomass” value in data set [6] is on record as about 60%.
